Experimental data collected from several papers.
Target: Adenosine receptor A3 (ADORA3, Homo sapiens, UniProt P0DMS8)
Residues used in one study (P0DMS8 1-318): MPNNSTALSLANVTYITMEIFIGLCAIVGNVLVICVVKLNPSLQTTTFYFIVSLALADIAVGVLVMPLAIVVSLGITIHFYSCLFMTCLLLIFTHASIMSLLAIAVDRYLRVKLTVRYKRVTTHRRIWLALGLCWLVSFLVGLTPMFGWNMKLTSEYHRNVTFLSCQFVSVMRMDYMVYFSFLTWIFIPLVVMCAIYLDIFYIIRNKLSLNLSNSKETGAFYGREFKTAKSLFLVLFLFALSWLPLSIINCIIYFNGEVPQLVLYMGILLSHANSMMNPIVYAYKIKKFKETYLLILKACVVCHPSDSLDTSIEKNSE

SMILES	read-out	mode	method	cells	tested at	measurement	value
CN(CCN1CCC(OC(=O)Nc2ccccc2-c2ccccc2)CC1)C(=O)c1ccc(CN2CCC(C(N)=O)CC2)cc1	ligand displacement	–	radioligand	–	1 µM	inhibition	-12%
CCNC(=O)[C@H]1O[C@@H](n2cnc3c(N)ncnc32)[C@H](O)[C@@H]1O	β-arrestin recruitment	agonist	–	HEK-293T	–	Emax	99.5%
CC(C)N1CCC[C@H]1CNC(=O)c1cn(C2CCCC2)c(=O)c2c1c1ccccc1n2C	ligand displacement	–	radioligand	–	10 µM	inhibition	14%
COc1ccc(S(=O)(=O)N2CCCCC2)cc1C	ligand displacement	–	radioligand	–	10 µM	inhibition	< 30%
CCOC(=O)[C@@]12C[C@@H]1[C@@H](n1cnc3c(N[C@H](C4CCC4)C4CC4)nc(I)nc31)[C@H](O)[C@@H]2O	ligand displacement	–	radioligand	–	10 µM	inhibition	88%
COCc1c(-c2cc3cc(C)cc(OC)c3s2)c2c(N)ncnn2c1CN1CCNC(=O)C1	ligand displacement	–	radioligand	–	10 µM	inhibition	39%
O=C(Nc1cccnn1)N1CCN([C@@H]2CCOc3cc(C(F)(F)F)ccc32)CC1	ligand displacement	–	–	–	20 µM	inhibition	25%
c1ccc(C(NCCNC(c2ccccc2)c2ccccc2)c2ccccc2)cc1	cell-free assay	–	–	–	10 µM	inhibition	70%
COCCN(CCOC)C(=O)[C@@]12C[C@@H]1[C@@H](n1cnc3c(N)nc(Cl)nc31)[C@H](O)[C@@H]2O	ligand displacement	–	radioligand	–	10 µM	inhibition	51%
CCN(CC)CCCC[C@H](NC(=O)[C@H](CC(C)C)NC(=O)[C@H](C)NC(=O)[C@H](Cc1ccccc1)NC(=O)c1ccc(C(C)(C)C)cc1)C(=O)N[C@@H](CO)C(=O)OC	ligand displacement	–	radioligand	–	10 µM	remaining binding	96.9%
CC(C)Cn1cnc2c(N)nc3ccccc3c21	ligand displacement	–	radioligand	–	10 µM	inhibition	16%
C[C@H](C(=O)N[C@H]1COc2ccccc2[C@@H]1S(C)(=O)=O)c1ccc(F)cc1	cell-free assay	–	–	–	10 µM	inhibition	11%
CCCCSC[C@@]12C[C@@H]1[C@@H](n1cnc3c(NC(C4CCCC4)C4CCCC4)nc(Cl)nc31)[C@H](O)[C@@H]2O	ligand displacement	–	radioligand	–	10 µM	inhibition	33%
